Assay results taken from ChEMBL document CHEMBL3046951, “Volatile constituents from the leaves of Callicarpa japonica Thunb. and their antibacterial activities” (2004).

What was measured:
Format in all cases: functional
Bacillus cereus [1] = assay: Antimicrobial activity against Bacillus cereus ATCC 11778 assessed as growth inhibition rate at 215.04 mg/l after 72 hr by spectrophotometry; settings: ATCC 11778, 72 h, read-out: GI
Method in brief: (§1)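 Pure volatile compounds (purity >95%; one at 90%) were tested against B. cereus ATCC 11778. The strain was grown at 30 °C in nutrient broth for 24 h, then subcultured for 18 h. Optical density was read in a Bioscreen C every 24 h for 72 h, with 10% Tween 80 as the control.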

Bacillus cereus [2] = assay: Antimicrobial activity against Bacillus cereus ATCC 11778 assessed as growth inhibition rate at 107.52 mg/l after 72 hr by spectrophotometry; settings: ATCC 11778, 72 h, read-out: GI; method in brief: as §1
Bacillus cereus [3] = assay: Antimicrobial activity against Bacillus cereus ATCC 11778 assessed as growth inhibition rate at 61.12 mg/l after 72 hr by spectrophotometry; settings: ATCC 11778, 72 h, read-out: GI; method in brief: as §1
Salmonella typhimurium [4] = assay: Antimicrobial activity against Salmonella enterica subsp. enterica serovar Typhimurium ATCC 14028 assessed as growth inhibition rate at 107.52 mg/l after 72 hr by spectrophotometry; settings: ATCC 14028, 72 h, read-out: GI
Method in brief: (§2)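 Salmonella Typhimurium ATCC 14028 grown in nutrient broth at 30 °C, precultured 24 h, then subcultured 1:100 for 18 h before testing. Single volatile compounds (>95% pure) were added. OD was read every 24 h over 72 h in a Bioscreen C, with 10% Tween 80 as the comparison control.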

Salmonella typhimurium [5] = assay: Antimicrobial activity against Salmonella enterica subsp. enterica serovar Typhimurium ATCC 14028 assessed as growth inhibition rate at 61.12 mg/l after 72 hr by spectrophotometry; settings: ATCC 14028, 72 h, read-out: GI
Salmonella typhimurium [6] = assay: Antimicrobial activity against Salmonella enterica subsp. enterica serovar Typhimurium ATCC 14028 assessed as growth inhibition rate at 43 mg/l after 72 hr by spectrophotometry; settings: ATCC 14028, 72 h, read-out: GI; method in brief: as §2
Salmonella typhimurium [7] = assay: Antimicrobial activity against Salmonella enterica subsp. enterica serovar Typhimurium ATCC 14028 assessed as growth inhibition rate at 21.52 mg/l after 72 hr by spectrophotometry; settings: ATCC 14028, 72 h, read-out: GI; method in brief: as §2
Vibrio parahaemolyticus [8] = assay: Antimicrobial activity against Vibrio parahaemolyticus ATCC 33844 assessed as growth inhibition rate at 6.12 mg/l after 72 hr by spectrophotometry; settings: ATCC 33844, 72 h, read-out: GI
Listeria monocytogenes [9] = assay: Antimicrobial activity against Listeria monocytogenes ATCC 19111 assessed as growth inhibition rate at 247 mg/l after 72 hr by spectrophotometry; settings: ATCC 19111, 72 h, read-out: GI
Method in brief: (§3)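 L. monocytogenes was grown at 30 °C in tryptic soy broth, subcultured for 18 h, and exposed to pure volatile compounds (>95% purity). Growth was followed by Bioscreen C optical density every 24 h for 72 h against a 10% Tween 80 control.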

Escherichia coli [10] = assay: Antimicrobial activity against Escherichia coli O157:H7 ATCC 43894 assessed as growth inhibition rate at 215.04 mg/l after 72 hr by spectrophotometry; settings: O157:H7 ATCC 43894, 72 h, read-out: GI
Escherichia coli [11] = assay: Antimicrobial activity against Escherichia coli O157:H7 ATCC 43894 assessed as growth inhibition rate at 107.52 mg/l after 72 hr by spectrophotometry; settings: O157:H7 ATCC 43894, 72 h, read-out: GI
Escherichia coli [12] = assay: Antimicrobial activity against Escherichia coli O157:H7 ATCC 43894 assessed as growth inhibition rate at 61.12 mg/l after 72 hr by spectrophotometry; settings: O157:H7 ATCC 43894, 72 h, read-out: GI
Method in brief: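 Authentic volatiles (>95% purity; 2,4-heptadienal 90%) tested against 18 h subcultures. Growth media: E. coli O157:H7 and S. aureus in tryptic soy broth at 37 °C; L. monocytogenes in tryptic soy broth at 30 °C; V. parahaemolyticus in tryptic soy broth + 3% NaCl at 37 °C; S. typhimurium in nutrient broth at 30 °C. Bioscreen C OD every 24 h for 72 h versus 10% Tween 80 control.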

Escherichia coli [13] = assay: Antimicrobial activity against Escherichia coli O157:H7 ATCC 43894 assessed as growth inhibition rate at 43 mg/l after 72 hr by spectrophotometry; settings: O157:H7 ATCC 43894, 72 h, read-out: GI
Staphylococcus aureus [14] = assay: Antimicrobial activity against Staphylococcus aureus ATCC 25923 assessed as growth inhibition rate at 247 mg/l after 72 hr by spectrophotometry; settings: ATCC 25923, 72 h, read-out: GI
Escherichia coli [15] = assay: Antimicrobial activity against Escherichia coli O157:H7 ATCC 43894 assessed as growth inhibition rate at 21.52 mg/l after 72 hr by spectrophotometry; settings: O157:H7 ATCC 43894, 72 h, read-out: GI
Escherichia coli [16] = assay: Antimicrobial activity against Escherichia coli O157:H7 ATCC 43894 assessed as growth inhibition rate at 6.12 mg/l after 72 hr by spectrophotometry; settings: O157:H7 ATCC 43894, 72 h, read-out: GI
Staphylococcus aureus [17] = assay: Antimicrobial activity against Staphylococcus aureus ATCC 25923 assessed as growth inhibition rate at 215.04 mg/l after 72 hr by spectrophotometry; settings: ATCC 25923, 72 h, read-out: GI
Staphylococcus aureus [18] = assay: Antimicrobial activity against Staphylococcus aureus ATCC 25923 assessed as growth inhibition rate at 107.52 mg/l after 72 hr by spectrophotometry; settings: ATCC 25923, 72 h, read-out: GI
Staphylococcus aureus [19] = assay: Antimicrobial activity against Staphylococcus aureus ATCC 25923 assessed as growth inhibition rate at 61.12 mg/l after 72 hr by spectrophotometry; settings: ATCC 25923, 72 h, read-out: GI
Vibrio parahaemolyticus [20] = assay: Antimicrobial activity against Vibrio parahaemolyticus ATCC 33844 assessed as growth inhibition rate at 247 mg/l after 72 hr by spectrophotometry; settings: ATCC 33844, 72 h, read-out: GI
Bacillus cereus [21] = assay: Antimicrobial activity against Bacillus cereus ATCC 11778 assessed as growth inhibition rate at 6.12 mg/l after 72 hr by spectrophotometry; settings: ATCC 11778, 72 h, read-out: GI; method in brief: as §1
Escherichia coli [22] = assay: Antimicrobial activity against Escherichia coli O157:H7 ATCC 43894 assessed as growth inhibition rate at 247 mg/l after 72 hr by spectrophotometry; settings: O157:H7 ATCC 43894, 72 h, read-out: GI
Listeria monocytogenes [23] = assay: Antimicrobial activity against Listeria monocytogenes ATCC 19111 assessed as growth inhibition rate at 215.04 mg/l after 72 hr by spectrophotometry; settings: ATCC 19111, 72 h, read-out: GI; method in brief: as §3
Listeria monocytogenes [24] = assay: Antimicrobial activity against Listeria monocytogenes ATCC 19111 assessed as growth inhibition rate at 107.52 mg/l after 72 hr by spectrophotometry; settings: ATCC 19111, 72 h, read-out: GI; method in brief: as §3
Listeria monocytogenes [25] = assay: Antimicrobial activity against Listeria monocytogenes ATCC 19111 assessed as growth inhibition rate at 61.12 mg/l after 72 hr by spectrophotometry; settings: ATCC 19111, 72 h, read-out: GI; method in brief: as §3
Vibrio parahaemolyticus [26] = assay: Antimicrobial activity against Vibrio parahaemolyticus ATCC 33844 assessed as growth inhibition rate at 215.04 mg/l after 72 hr by spectrophotometry; settings: ATCC 33844, 72 h, read-out: GI
Staphylococcus aureus [27] = assay: Antimicrobial activity against Staphylococcus aureus ATCC 25923 assessed as growth inhibition rate at 6.12 mg/l after 72 hr by spectrophotometry; settings: ATCC 25923, 72 h, read-out: GI
Vibrio parahaemolyticus [28] = assay: Antimicrobial activity against Vibrio parahaemolyticus ATCC 33844 assessed as growth inhibition rate at 107.52 mg/l after 72 hr by spectrophotometry; settings: ATCC 33844, 72 h, read-out: GI
Vibrio parahaemolyticus [29] = assay: Antimicrobial activity against Vibrio parahaemolyticus ATCC 33844 assessed as growth inhibition rate at 43 mg/l after 72 hr by spectrophotometry; settings: ATCC 33844, 72 h, read-out: GI
Vibrio parahaemolyticus [30] = assay: Antimicrobial activity against Vibrio parahaemolyticus ATCC 33844 assessed as growth inhibition rate at 61.12 mg/l after 72 hr by spectrophotometry; settings: ATCC 33844, 72 h, read-out: GI
Bacillus cereus [31] = assay: Antimicrobial activity against Bacillus cereus ATCC 11778 assessed as growth inhibition rate at 247 mg/l after 72 hr by spectrophotometry; settings: ATCC 11778, 72 h, read-out: GI; method in brief: as §1

CCC/C=C/C=O
inhibition of growth at 215.04 µg/mL (Bacillus cereus [1]): 100%
inhibition of growth at 107.52 µg/mL (Bacillus cereus [2]): 100%
inhibition of growth at 61.12 µg/mL (Bacillus cereus [3]): 98.7%
inhibition of growth at 107.52 µg/mL (Salmonella typhimurium [4]): 98.9%
inhibition of growth at 61.12 µg/mL (Salmonella typhimurium [5]): 98.5%
inhibition of growth at 43 µg/mL (Salmonella typhimurium [6]): 83.4%
inhibition of growth at 21.52 µg/mL (Salmonella typhimurium [7]): 63%
inhibition of growth at 6.12 µg/mL (Vibrio parahaemolyticus [8]): 84.7%
inhibition of growth at 247 µg/mL (Listeria monocytogenes [9]): 99.7%
inhibition of growth at 215.04 µg/mL (Escherichia coli [10]): 97.3%
inhibition of growth at 107.52 µg/mL (Escherichia coli [11]): 89.9%
inhibition of growth at 61.12 µg/mL (Escherichia coli [12]): 47.5%
inhibition of growth at 43 µg/mL (Escherichia coli [13]): 25.5%
inhibition of growth at 247 µg/mL (Staphylococcus aureus [14]): 100%
inhibition of growth at 21.52 µg/mL (Escherichia coli [15]): 8.2%
inhibition of growth at 6.12 µg/mL (Escherichia coli [16]): 7.3%
inhibition of growth at 215.04 µg/mL (Staphylococcus aureus [17]): 100%
inhibition of growth at 107.52 µg/mL (Staphylococcus aureus [18]): 96.7%
inhibition of growth at 61.12 µg/mL (Staphylococcus aureus [19]): 72.6%
inhibition of growth at 247 µg/mL (Vibrio parahaemolyticus [20]): 100%
inhibition of growth at 6.12 µg/mL (Bacillus cereus [21]): 90.5%
inhibition of growth at 247 µg/mL (Escherichia coli [22]): 99.9%
inhibition of growth at 215.04 µg/mL (Listeria monocytogenes [23]): 99.8%
inhibition of growth at 107.52 µg/mL (Listeria monocytogenes [24]): 99.4%
inhibition of growth at 61.12 µg/mL (Listeria monocytogenes [25]): 81.2%
inhibition of growth at 215.04 µg/mL (Vibrio parahaemolyticus [26]): 99.8%
inhibition of growth at 6.12 µg/mL (Staphylococcus aureus [27]): 29.2%
inhibition of growth at 107.52 µg/mL (Vibrio parahaemolyticus [28]): 99.8%
inhibition of growth at 43 µg/mL (Vibrio parahaemolyticus [29]): 100%
inhibition of growth at 61.12 µg/mL (Vibrio parahaemolyticus [30]): 99.8%
inhibition of growth at 247 µg/mL (Bacillus cereus [31]): 98.8%
